The source made the active and inactive calls. The calls are words filed in the database; no cut-off is given here.
Legend:
[1] = Toxicity in po dosed dog; format: organism-based, Canis lupus familiaris; conditions: in vivo
Syrian golden hamster [2] = test: Toxicity in Syrian hamster assessed as spleen weight at 5 % administered tropically on footpad for 28 days (reference value: 179.4 +/- 19.8 mg); format: organism-based, Mesocricetus auratus; conditions: in vivo, topical_or_ocular, 672 h
Syrian golden hamster [3] = test: Toxicity in Syrian hamster infected with Leishmania tropica MHOM/MA/1988/LEM1314 promastigotes assessed as mean serum ALT levels at 2.5 % administered tropically on footpad for 3 weeks starting at week 7 post infection measured 1 week post last dose (reference value: 81.6 +/- 4.9 U/L); format: organism-based, Mesocricetus auratus; conditions: in vivo, topical_or_ocular, 168 h
Syrian golden hamster [4] = test: Toxicity in Syrian hamster infected with Leishmania tropica MHOM/MA/1988/LEM1314 promastigotes assessed as mean serum AST levels at 200 mg/kg administered through oral gavage for 3 weeks starting at week 7 post infection measured 1 week post last dose (reference value: 77.1 +/- 0.9 U/L); format: organism-based, Mesocricetus auratus; conditions: in vivo, 168 h
Syrian golden hamster [5] = test: Toxicity in Syrian hamster infected with Leishmania tropica MHOM/MA/1988/LEM1314 promastigotes assessed as mean serum ALP levels at 5 % administered tropically on footpad for 3 weeks starting at week 7 post infection measured 1 week post last dose (reference value: 14.4 +/- 0.9 U/L); format: organism-based, Mesocricetus auratus; conditions: in vivo, topical_or_ocular, 168 h
Syrian golden hamster [6] = test: Toxicity in Syrian hamster infected with Leishmania tropica MHOM/MA/1988/LEM1314 promastigotes assessed as mean serum creatinine levels at 1 % administered tropically on footpad for 3 weeks starting at week 7 post infection measured 1 week post last dose (reference value: 0.19 mg/dl); format: organism-based, Mesocricetus auratus; conditions: in vivo, topical_or_ocular, 168 h
Syrian golden hamster [7] = test: Toxicity in Syrian hamster infected with Leishmania tropica MHOM/MA/1988/LEM1314 promastigotes assessed as spleen weight at 1 % administered tropically on footpad for 3 weeks starting at week 7 post infection measured 1 week post last dose (reference value: 178.8 +/- 1.2 mg); format: organism-based, Mesocricetus auratus; conditions: in vivo, topical_or_ocular, 168 h
Syrian golden hamster [8] = test: Toxicity in Syrian hamster infected with Leishmania tropica MHOM/MA/1988/LEM1314 promastigotes assessed as liver weight at 1 % administered tropically on footpad for 3 weeks starting at week 7 post infection measured 1 week post last dose (reference value: 3.3 +/- 0.2 g); format: organism-based, Mesocricetus auratus; conditions: in vivo, topical_or_ocular, 168 h
Outline: (§1)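 Infected hamsters were treated daily for 21 days from week 7 post-infection (ointment 1–5%, 200 mg/kg gavage, or intralesional meglumine antimoniate 2 mg SbV/kg). Clinical signs and body weight were monitored during treatment and a 7-day follow-up. After sacrifice, liver and spleen were weighed and serum ALP, ALT, creatinine, urea and AST were measured with kits, compared with untreated infected animals.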

Leishmania tropica [9] = test: (§2) Antileishmanial activity against Leishmania tropica MHOM/MA/1988/LEM1314 promastigotes infected in Syrian hamster assessed as reduction in lesion thickness at 2.5 % administered once daily tropically on footpad for 3 weeks starting at week 7 post infection measured 1 week post last dose relative to control; format: functional; design: scale not given: the % may be the effect or the level left
Outline: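 L. tropica stationary-phase promastigotes (3 × 10^7 in 50 μL PBS) injected into the left hind footpad. Treatment began at week 7 (+75% footpad thickness) and ran daily for 21 days, n = 10/group. Routes were 50 mg ointment on the lesion (cetyl alcohol/lanolin/petrolatum base), gavage in olive oil, or intralesional meglumine antimoniate 2 mg SbV/kg. Lesion thickness was measured weekly against base-only ointment; sacrifice was 1 week after the last dose.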

Leishmania tropica [10] = test: as §2, with “parasite load in spleen” for “lesion thickness”, “1” for “2.5”, “dose by qPCR analysis” for “dose”; format: functional
Outline: (§3)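 Hamsters were infected in the footpad and treated daily for 21 days from week 7 post-infection, n = 10/group, and sacrificed 1 week after the last dose. Footpad skin, liver and spleen DNA was assayed by L. tropica-specific TaqMan qPCR (chromosome 29 target), in triplicate with 50 ng DNA per 25 μL reaction. Load was interpolated from Ct on a calibration curve of promastigote DNA, relative to base-ointment controls.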

Syrian golden hamster [11] = test: Toxicity in Syrian hamster assessed as redness at 500 mg/kg, po or 5 % administered tropically on footpad for 28 days; format: organism-based, Mesocricetus auratus; conditions: in vivo, 672 h
Leishmania tropica [12] = test: as §2, with “parasite load in spleen” for “lesion thickness”, “[…]” for “2.5 %”, “through oral gavage” for “tropically on footpad”, “dose by qPCR analysis” for “dose”; format: functional; outline: as §3
Syrian golden hamster [13] = test: Toxicity in Syrian hamster assessed as mean serum ALP levels at 5 % administered tropically on footpad for 28 days (reference value: 14.4 +/- 2 U/L); format: organism-based, Mesocricetus auratus; conditions: in vivo, topical_or_ocular, 672 h
Syrian golden hamster [14] = test: Toxicity in Syrian hamster infected with Leishmania tropica MHOM/MA/1988/LEM1314 promastigotes assessed as liver weight at 5 % administered tropically on footpad for 3 weeks starting at week 7 post infection measured 1 week post last dose (reference value: 3.3 +/- 0.2 g); format: organism-based, Mesocricetus auratus; conditions: in vivo, topical_or_ocular, 168 h; outline: as §1
Syrian golden hamster [15] = test: Toxicity in Syrian hamster assessed as mean serum AST levels at 5 % administered tropically on footpad for 28 days (reference value: 83.4 +/- 4.2 U/L); format: organism-based, Mesocricetus auratus; conditions: in vivo, topical_or_ocular, 672 h
Syrian golden hamster [16] = test: Toxicity in Syrian hamster infected with Leishmania tropica MHOM/MA/1988/LEM1314 promastigotes assessed as mean serum creatinine levels at 2.5 % administered tropically on footpad for 3 weeks starting at week 7 post infection measured 1 week post last dose (reference value: 0.19 mg/dl); format: organism-based, Mesocricetus auratus; conditions: in vivo, topical_or_ocular, 168 h
Syrian golden hamster [17] = test: Toxicity in Syrian hamster infected with Leishmania tropica MHOM/MA/1988/LEM1314 promastigotes assessed as liver weight at 200 mg/kg administered through oral gavage for 3 weeks starting at week 7 post infection measured 1 week post last dose (reference value: 3.3 +/- 0.2 g); format: organism-based, Mesocricetus auratus; conditions: in vivo; outline: as §1
Syrian golden hamster [18] = test: Toxicity in Syrian hamster infected with Leishmania tropica MHOM/MA/1988/LEM1314 promastigotes assessed as urea levels at 1 % administered tropically on footpad for 3 weeks starting at week 7 post infection measured 1 week post last dose (reference value: 32.5 +/- 0.8 mg/dl); format: organism-based, Mesocricetus auratus; conditions: in vivo, topical_or_ocular, 168 h
Syrian golden hamster [19] = test: Toxicity in Syrian hamster infected with Leishmania tropica MHOM/MA/1988/LEM1314 promastigotes assessed as diarrhea at 200 mg/kg administered through oral gavage for 3 weeks starting at week 7 post infection measured during compound dosing or measured 1 week post last dose; format: organism-based, Mesocricetus auratus; conditions: in vivo, 168 h; outline: as §1
Syrian golden hamster [20] = test: Toxicity in Syrian hamster assessed as pain at 500 mg/kg, po or 5 % administered tropically on footpad for 28 days; format: organism-based, Mesocricetus auratus; conditions: in vivo, 672 h
Syrian golden hamster [21] = test: Toxicity in Syrian hamster infected with Leishmania tropica MHOM/MA/1988/LEM1314 promastigotes assessed as urea levels at 200 mg/kg administered through oral gavage for 3 weeks starting at week 7 post infection measured 1 week post last dose (reference value: 32.5 +/- 0.8 mg/dl); format: organism-based, Mesocricetus auratus; conditions: in vivo, 168 h
Syrian golden hamster [22] = test: Toxicity in Syrian hamster assessed as stress at 500 mg/kg, po or 5 % administered tropically on footpad for 28 days; format: organism-based, Mesocricetus auratus; conditions: in vivo, 672 h
Syrian golden hamster [23] = test: Toxicity in Syrian hamster infected with Leishmania tropica MHOM/MA/1988/LEM1314 promastigotes assessed as mean serum AST levels at 1 % administered tropically on footpad for 3 weeks starting at week 7 post infection measured 1 week post last dose (reference value: 77.1 +/- 0.9 U/L); format: organism-based, Mesocricetus auratus; conditions: in vivo, topical_or_ocular, 168 h
Syrian golden hamster [24] = test: Toxicity in Syrian hamster infected with Leishmania tropica MHOM/MA/1988/LEM1314 promastigotes assessed as urea levels at 5 % administered tropically on footpad for 3 weeks starting at week 7 post infection measured 1 week post last dose (reference value: 32.5 +/- 0.8 mg/dl); format: organism-based, Mesocricetus auratus; conditions: in vivo, topical_or_ocular, 168 h

For `CC(C)=CCC[C@](C)(O)[C@@H]1CC=C(C)CC1` [LEVOMENOL], the LOAEL [1] was 2 mL/kg, the Activity (Syrian golden hamster [2]) was 180.2 mg and the Activity (Syrian golden hamster [3]) was 81.3 U/L. For the same compound, the Activity (Syrian golden hamster [4]) was 77.9 U/L, the Activity (Syrian golden hamster [5]) was 14.7 U/L and the Activity (Syrian golden hamster [6]) was 0.22 mg/dL. It also gave an Activity (Syrian golden hamster [7]) of 175.3 mg, an Activity (Syrian golden hamster [8]) of 3.2 g and an Activity (Leishmania tropica [9]) of 56.4%. For the same compound, the Activity (Leishmania tropica [10]) was “Active”, the Activity (Syrian golden hamster [11]) was “Non-Toxic” and the Activity (Leishmania tropica [12]) was “Active”. For the same compound, the Activity (Syrian golden hamster [13]) was 14.1 U/L, the Activity (Syrian golden hamster [14]) was 3.2 g and the Activity (Syrian golden hamster [15]) was 83.4 U/L. The Activity (Syrian golden hamster [16]) was 0.21 mg/dL, the Activity (Syrian golden hamster [17]) was 3 g and the Activity (Syrian golden hamster [18]) was 33.7 mg/dL. The Activity (Syrian golden hamster [19]) was “Non-Toxic”, the Activity (Syrian golden hamster [20]) was “Non-Toxic” and the Activity (Syrian golden hamster [21]) was 34.4 mg/dL. The Activity (Syrian golden hamster [22]) was “Non-Toxic”, the Activity (Syrian golden hamster [23]) was 82.2 U/L and the Activity (Syrian golden hamster [24]) was 34.2 mg/dL.

Source: ChEMBL document CHEMBL3872233, “Topical Treatment of Leishmania tropica Infection Using (-)-α-Bisabolol Ointment in a Hamster Model: Effectiveness and Safety Assessment” (J Nat Prod, 2016)
